Measured values from different studies.
Protocols differ between the studies behind these lines.
LRRK2 G2019S: Leucine-rich repeat serine/threonine-protein kinase 2 (LRRK2, Homo sapiens, UniProt Q5S007, G2019S)
LRRK2: Leucine-rich repeat serine/threonine-protein kinase 2 (LRRK2, Homo sapiens, UniProt Q5S007)

SMILES	target	read-out	method	tested at	remaining binding [%]
CC1CCCN1c1nccc(-c2cnn3ncccc23)n1 (centres unmarked)	LRRK2 G2019S	binding	–	1 µM	100
CS(=O)(=O)N1CCCC(NC(=O)[C@H](CCC2CCCCC2)NC(=O)c2ccc(CNC(=O)c3cnc4ccccn34)cc2)C1 (some centres unmarked)	LRRK2 G2019S	cell-free assay	competition with immobilised ligand	0.1 µM	100
O=C(NCCCN1CCOCC1)c1ccc(Nc2ncc(Cl)c(-c3ccc(Cl)s3)n2)cc1	LRRK2 G2019S	binding	competition with immobilised ligand	1 µM	10
COc1cnc(Nc2cccc(S(N)(=O)=O)c2)nc1N1CCN(c2ccccc2)CC1	LRRK2 G2019S	binding	competition with immobilised ligand	1 µM	95
CN([C@@H]1CCc2c(CC(=O)O)c3cc(S(C)(=O)=O)ccc3n2C1)S(=O)(=O)c1ccc(F)cc1	LRRK2 G2019S	cell-free assay	competition with immobilised ligand	1 µM	100
C=CC(=O)N1CCC(C(=O)NCC(=O)N2CCN(c3nc(-c4cnc(N)nc4C(F)F)nc(N4CCOCC4)n3)CC2)CC1	LRRK2 G2019S	binding	competition with immobilised ligand	1 µM	79
Cc1nc(C2CCN(C(=O)c3ccc(OC(F)(F)F)cc3N)CC2)c2ncc(N3CCN(C)CC3)cc2n1	LRRK2 G2019S	cell-free assay	competition with immobilised ligand	1 µM	100
FC(F)(F)Oc1cccc(-c2cnc3ccc(-c4ccncc4)nn23)c1	LRRK2	cell-free assay	competition with immobilised ligand	5 µM	52
CN(C)c1nccc(-c2cnn3ncccc23)n1	LRRK2 G2019S	binding	–	1 µM	69
COc1cnc(Nc2cccc(S(N)(=O)=O)c2)nc1N1CCN(c2ccccc2)C(=O)C1	LRRK2 G2019S	binding	competition with immobilised ligand	1 µM	100
COc1ncc2cc3ccccc3nc2c1C#N	LRRK2 G2019S	cell-free assay	competition with immobilised ligand	5 µM	100
CN(CCCC(F)(F)F)c1nccc(-c2cnn3ncccc23)n1	LRRK2 G2019S	binding	–	1 µM	100
Cn1cc(Cl)c2c(Oc3c(F)cc(Nc4cc(Cl)nc(N)n4)cc3F)ccnc21	LRRK2	cell-free assay	competition with immobilised ligand	0.1 µM	75
O=C(Nc1c[nH]nc1C(=O)NC1CCNCC1)c1cc(F)cc(F)c1	LRRK2 G2019S	binding	competition with immobilised ligand	1 µM	93
CCN1CCN(Cc2ccc(C(=O)Nc3ccc(C)c(Oc4ccc5c(c4)CC(=O)N5)c3)cc2C(F)(F)F)CC1	LRRK2 G2019S	binding	competition with immobilised ligand	1 µM	100
O=C(N[C@H]1CCCCC/C=C\C2C[C@@]2(C(=O)O)NC(=O)[C@@H]2C[C@@H](Oc3ccncc3)CN2C1=O)OC1CCCC1 (some centres unmarked)	LRRK2 G2019S	binding	competition with immobilised ligand	1 µM	86
CN(C)c1ncc(F)c(-c2cnn3ncccc23)n1	LRRK2 G2019S	binding	–	1 µM	100
CCS(=O)(=O)c1cc2cc(C[C@](O)(CC(C)(C)c3ccc(F)cc3C(N)=O)C(F)(F)F)[nH]c2cn1	LRRK2	cell-free assay	competition with immobilised ligand	1 µM	100

SMILES	target	read-out	method	tested at	remaining binding [%]
C[C@@H](c1ccc(-n2cnc3c(N)ncnc32)cc1)N1CCc2nn(C)c(Cc3ccccc3)c2C1=O	LRRK2 G2019S	binding	competition with immobilised ligand	0.1 µM	92
CN1CCN(c2ccc(Nc3nccc(-c4ccccc4)n3)cc2C(F)(F)F)CC1	LRRK2 G2019S	binding	–	10 µM	100
O=C(NCCCN1CCOCC1)c1ccc(Nc2nccc(-c3cc4ccccc4s3)n2)cc1	LRRK2	binding	competition with immobilised ligand	1 µM	63
CCC(=N\O)/C(C)=C/c1ccc(F)cc1	LRRK2	cell-free assay	competition with immobilised ligand	1 µM	90
C[C@@H]1CCN(c2nccc(-c3cnn4ncccc34)n2)C1	LRRK2 G2019S	binding	–	1 µM	63
O=C(c1ccc(Nc2ncc(Cl)c(-c3ccc(Cl)s3)n2)cc1)N1CCC(N2CCCC2)CC1	LRRK2 G2019S	binding	competition with immobilised ligand	1 µM	1.1
F[C@@H]1CCN(c2nccc(-c3cnn4ncccc34)n2)C1	LRRK2 G2019S	binding	–	1 µM	100
O=C(c1ccc(Nc2nccc(-c3cc4ccccc4s3)n2)cc1)N1CCC(N2CCCC2)CC1	LRRK2 G2019S	binding	competition with immobilised ligand	1 µM	16
CN(C)c1nccc(-c2cnc3ncccn23)n1	LRRK2 G2019S	binding	–	1 µM	71
CC(=O)c1c(NS(C)(=O)=O)c2cc(-c3ccc(Cl)cc3)c(-c3ccc(Cl)cc3Cl)nc2n(C)c1=O	LRRK2	cell-free assay	competition with immobilised ligand	1 µM	65
O=C(c1ccc(Nc2ncc(Cl)c(-c3cc4ccccc4s3)n2)cc1)N1CCC(N2CCCC2)CC1	LRRK2 G2019S	binding	competition with immobilised ligand	1 µM	5.9
c1cncc(-c2cccc(Nc3nccc(NC4CCCCC4)n3)c2)c1	LRRK2 G2019S	binding	competition with immobilised ligand	10 µM	61
N[C@H]1CCN(c2nccc(-c3cnn4ncccc34)n2)C1	LRRK2 G2019S	binding	–	1 µM	89
O=C(NCC1CCOCC1)c1n[nH]cc1NC(=O)c1c(F)cccc1F	LRRK2	binding	competition with immobilised ligand	1 µM	76
CNC(=O)[C@@H]1CC[C@@H](n2c(-c3ccc4cnccc4c3)nc3ccc(C(=O)NCc4cccc(C(N)=O)c4)cc32)C1	LRRK2	binding	competition with immobilised ligand	1 µM	100
Nc1ncc2c(n1)-c1c([nH]c3ccc(C#CC4CC4)cc13)CCCC2	LRRK2	binding	competition with immobilised ligand	1 µM	83
Cc1cnc(Nc2ccc(C(=O)N3CCC(N4CCCC4)CC3)cc2)nc1-c1cc2ccccc2s1	LRRK2 G2019S	binding	competition with immobilised ligand	1 µM	2.8
